Laboratory results reported in ChEMBL document CHEMBL1649486, “Comparative efficacies of telavancin and vancomycin in preventing device-associated colonization and infection by Staphylococcus aureus in rabbits” (2009).
Converted amounts (≈) assume the structure as drawn.

What was measured:
Type in all cases: functional
Staphylococcus aureus [1] = assay: Antimicrobial activity against Staphylococcus aureus P1 infected in New Zealand rabbit assessed as decrease in catheter related infection rate at 30 mg/kg, iv (reference value: 100%); parameters: scale not given: the % may be the effect or the level left
Summary of the method: (§1)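 Female specific-pathogen-free New Zealand White rabbits, 4-7 months old, 3-4 kg, nine per group. Each got a single iv dose over ~2 min under anesthesia, with D5W as control. Six subcutaneous catheter segments per rabbit were surface-inoculated with 10^5 CFU MSSA P1. Infection = inoculated strain grown from both the device sonication culture and a swab of adjacent soft-tissue collection or wound discharge; rate = infected/total devices.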

Staphylococcus aureus [2] = assay: Antimicrobial activity against Staphylococcus aureus P1 infected in New Zealand rabbit assessed as decrease in catheter related infection rate at 15 mg/kg, iv (reference value: 100%); parameters: scale not given: the % may be the effect or the level left; summary of the method: as §1
Staphylococcus aureus [3] = assay: Antimicrobial activity against Staphylococcus aureus P1 infected in New Zealand rabbit assessed as decrease in catheter bacterial colonization rate at 45 mg/kg, iv (reference value: 100%); parameters: scale not given: the % may be the effect or the level left
Summary of the method: (§2)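 Female specific-pathogen-free New Zealand White rabbits, 4-7 months old, 3-4 kg, nine per group. Each got a single iv dose over ~2 min under anesthesia, with D5W as control. Six 2-cm polyurethane catheter segments were implanted subcutaneously in the back, and each surface was inoculated with 10^5 CFU MSSA P1 in Trypticase soy broth. Explants were sonicated in 2 ml saline and the sonicate cultured (detection limit 10 CFU). Colonization = inoculated strain grown from sonicate; rate = colonized/total devices.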

Staphylococcus aureus [4] = assay: Antimicrobial activity against Staphylococcus aureus P1 infected in New Zealand rabbit assessed as decrease in catheter bacterial colonization rate at 30 mg/kg, iv (reference value: 100%); parameters: scale not given: the % may be the effect or the level left; summary of the method: as §2
Staphylococcus aureus [5] = assay: Antimicrobial activity against Staphylococcus aureus P1 infected in New Zealand rabbit assessed as decrease in catheter bacterial colonization rate at 15 mg/kg, iv (reference value: 100%); parameters: scale not given: the % may be the effect or the level left; summary of the method: as §2
Staphylococcus aureus [6] = assay: Antimicrobial activity against Staphylococcus aureus P1 infected in New Zealand rabbit assessed as decrease in catheter related infection rate at 45 mg/kg, iv (reference value: 100%); parameters: scale not given: the % may be the effect or the level left; summary of the method: as §1
Staphylococcus aureus [7] = assay: Antimicrobial activity against Staphylococcus aureus P1 by macrodilution method
Summary of the method: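 MIC and minimal bactericidal concentration determined in triplicate by standard broth macrodilution against MSSA clinical isolate P1.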

SMILES	Activity (Staphylococcus aureus [1])	Activity (Staphylococcus aureus [2])	Activity (Staphylococcus aureus [3])	Activity (Staphylococcus aureus [4])	Activity (Staphylococcus aureus [5])	Activity (Staphylococcus aureus [6])	MBC (Staphylococcus aureus [7])	MIC (Staphylococcus aureus [7])
CCCCCCCCCCNCCN[C@@]1(C)C[C@H](O[C@H]2[C@H](Oc3c4cc5cc3Oc3ccc(cc3Cl)[C@@H](O)[C@@H](NC(=O)[C@@H](CC(C)C)NC)C(=O)N[C@@H](CC(N)=O)C(=O)N[C@H]5C(=O)N[C@H]3C(=O)N[C@H](C(=O)N[C@H](C(=O)O)c5cc(O)c(CNCP(=O)(O)O)c(O)c5-c5cc3ccc5O)[C@H](O)c3ccc(c(Cl)c3)O4)O[C@H](CO)[C@@H](O)[C@@H]2O)O[C@@H](C)[C@H]1O [TELAVANCIN]	9%	35%	11%	11%	39%	11%	1 µg/mL (≈ 0.57 µM)	0.25 µg/mL (≈ 0.142 µM)
CN[C@H](CC(C)C)C(=O)N[C@H]1C(=O)N[C@@H](CC(N)=O)C(=O)N[C@H]2C(=O)N[C@H]3C(=O)N[C@H](C(=O)N[C@H](C(=O)O)c4cc(O)cc(O)c4-c4cc3ccc4O)[C@H](O)c3ccc(c(Cl)c3)Oc3cc2cc(c3O[C@@H]2O[C@H](CO)[C@@H](O)[C@H](O)[C@H]2O[C@H]2C[C@](C)(N)[C@H](O)[C@H](C)O2)Oc2ccc(cc2Cl)[C@H]1O [VANCOMYCIN]							8 µg/mL (≈ 5.52 µM)	
